Assay type in all cases: functional
One assay deals with Staphylococcus aureus. In words: Antibacterial activity against Staphylococcus aureus IAM1011. Summed up: (§1)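 Broth microdilution MIC. Bacteria grown 16 h on BHI agar, suspended in MH broth at about (3-6) × 10^6 cfu/mL. Test materials applied at 20–100 mg/mL (as stated, before dilution), serially 2-fold diluted, then mixed with the bacterial suspension. Incubated 24 h at 37°C before MIC read-out. Positive controls: ampicillin for S. aureus and E. coli, penicillin G for P. aeruginosa.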

The next assay concerns Candida albicans. In words: Antifungal activity against Candida albicans IAM1099.
The next assay relates to Botrytis cinerea. In words: Antifungal activity against Botrytis cinerea IAM1069.
In a further assay the test system is Pseudomonas aeruginosa. Put plainly: Antibacterial activity against Pseudomonas aeruginosa IAM1058. The method, boiled down: as §1
The next assay relates to Escherichia coli. Put plainly: Antibacterial activity against Escherichia coli IAM1257. The method, boiled down:
as §1

In brackets after ≈: the same amount, converted by molar mass.

Take `O=c1oc2cc(O)ccc2c(O)c1-c1ccc(O)cc1O` [ASPHODELIN A]: the minimal inhibitory concentration (MIC) was 16 µg/mL (≈ 55.9 µM) against Staphylococcus aureus; 64 µg/mL (≈ 224 µM) in the assay with Candida albicans; 128 µg/mL (≈ 447 µM) with Botrytis cinerea; 8 µg/mL (≈ 27.9 µM) against Pseudomonas aeruginosa; 4 µg/mL (≈ 14 µM) in the assay with Escherichia coli.

In the case of `CC1(C)S[C@@H]2[C@H](NC(=O)Cc3ccccc3)C(=O)N2[C@H]1C(=O)O` [PENICILLIN G], it took 1 µg/mL (≈ 2.99 µM) to inhibit growth in the assay on Pseudomonas aeruginosa (MIC).

On to `CC1(C)S[C@@H]2[C@H](NC(=O)[C@H](N)c3ccccc3)C(=O)N2[C@H]1C(=O)O` [AMPICILLIN], for which the MIC against Staphylococcus aureus is less than 0.5 µg/mL; with Escherichia coli it was 1 µg/mL (≈ 2.86 µM).

As for NYSTATIN, the MIC in the assay with Candida albicans is less than 0.5 µg/mL. The Activity in the assay on Botrytis cinerea was less than 0.5 µg/mL.

`O=c1oc2cc(O)ccc2c(O)c1-c1ccc(O[C@@H]2O[C@H](CO)[C@@H](O)[C@H](O)[C@H]2O)cc1O`: the MIC in the assay on Staphylococcus aureus came out at 128 µg/mL (≈ 285 µM); with Candida albicans it was 512 µg/mL (≈ 1140 µM); against Botrytis cinerea, 1020 µg/mL (≈ 2280 µM); with Pseudomonas aeruginosa, 256 µg/mL (≈ 571 µM); with Escherichia coli it was 128 µg/mL (≈ 285 µM).

One may read the MIC as the smallest concentration in the dilution series that meets the test's criterion for growth inhibition. Low values mean inhibition by little substance, high ones a need for much substance.

The values above are taken from ChEMBL document CHEMBL1139213, “Antimicrobial arylcoumarins from Asphodelus microcarpus” (2007).
